Results published in ChEMBL document CHEMBL4765448, “Multiple biological active 4-aminopyrazoles containing trifluoromethyl and their 4-nitroso-precursors: Synthesis and evaluation” (Eur J Med Chem, 2020).
≈ marks a conversion by molar mass, not a printed value. Calls of active or inactive are those of the source. The rule behind the calls is not given here.

Tested on: Mycobacterium tuberculosis
Experiment: Antitubercular activity against Mycobacterium tuberculosis H37Rv
Type: functional
Details: not given
How it was run: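 Mycobacterium tuberculosis strain H37Rv; minimum inhibitory concentration (MIC) taken as the lowest level needed to inhibit bacterial growth; isoniazid and pyrazinamide served as reference drugs.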
In the case of `Cn1nc(C(F)(F)F)c(N=O)c1-c1cccs1`, the MIC is reported as 12.5 µg/mL (≈ 47.9 µM).
Compound `O=Nc1c(C(F)(F)F)n[nH]c1-c1ccco1` has an MIC of 6.2 µg/mL (≈ 26.8 µM).
With `Cc1[nH]nc(C(F)(F)F)c1N=O` the MIC was 1.62 µg/mL (≈ 9.05 µM).

Tested on: Neisseria gonorrhoeae
Experiment: Antibacterial activity against Neisseria gonorrhoeae
Type: functional
Details: not given
With `Cn1nc(C(F)(F)F)c(N=O)c1-c1cccs1` the MIC was 500 µg/mL (≈ 1910 µM).
`O=Nc1c(C(F)(F)F)n[nH]c1-c1ccco1` gave an MIC of 15.6 µg/mL (≈ 67.5 µM).
In the case of `Cc1[nH]nc(C(F)(F)F)c1N=O`, the MIC is reported as 15.6 µg/mL (≈ 87.1 µM).

Tested on: Escherichia coli
Experiment: Antibacterial activity against Escherichia coli
Type: functional
Details: not given
In the case of `Cn1nc(C(F)(F)F)c(N=O)c1-c1cccs1`, the MIC is reported as 500 µg/mL (≈ 1910 µM).
Work on `O=Nc1c(C(F)(F)F)n[nH]c1-c1ccco1` yielded an MIC of 62.5 µg/mL (≈ 270 µM).
`Cc1[nH]nc(C(F)(F)F)c1N=O` showed an MIC of 250 µg/mL (≈ 1400 µM).

Tested on: Klebsiella pneumoniae
Experiment: Antibacterial activity against Klebsiella pneumoniae
Type: functional
Details: not given
Compound `Cn1nc(C(F)(F)F)c(N=O)c1-c1cccs1` has an MIC of over 500 µg/mL.
`O=Nc1c(C(F)(F)F)n[nH]c1-c1ccco1` gave an MIC of 125 µg/mL (≈ 541 µM).
Work on `Cc1[nH]nc(C(F)(F)F)c1N=O` yielded an MIC of 500 µg/mL (≈ 2790 µM).

Tested on: Citrobacter braakii
Experiment: Antibacterial activity against Citrobacter braakii
Type: functional
Details: not given
In the case of `Cn1nc(C(F)(F)F)c(N=O)c1-c1cccs1`, the MIC is reported as over 500 µg/mL.
`O=Nc1c(C(F)(F)F)n[nH]c1-c1ccco1` gave an MIC of 125 µg/mL (≈ 541 µM).
`Cc1[nH]nc(C(F)(F)F)c1N=O` gave an MIC of 250 µg/mL (≈ 1400 µM).

Tested on: Proteus vulgaris
Experiment: Antibacterial activity against Proteus vulgaris
Type: functional
Details: not given
For `Cn1nc(C(F)(F)F)c(N=O)c1-c1cccs1`, the MIC was over 500 µg/mL.
For `O=Nc1c(C(F)(F)F)n[nH]c1-c1ccco1`, the MIC was 62.5 µg/mL (≈ 270 µM).
In the case of `Cc1[nH]nc(C(F)(F)F)c1N=O`, the MIC is reported as 31.2 µg/mL (≈ 174 µM).

Tested on: Serratia marcescens
Experiment: Antibacterial activity against Serratia marcescens
Type: functional
Details: not given
In the case of `Cn1nc(C(F)(F)F)c(N=O)c1-c1cccs1`, the MIC is reported as over 500 µg/mL.
`O=Nc1c(C(F)(F)F)n[nH]c1-c1ccco1` showed an MIC of 125 µg/mL (≈ 541 µM).
Compound `Cc1[nH]nc(C(F)(F)F)c1N=O` has an MIC of 250 µg/mL (≈ 1400 µM).

Tested on: Shigella flexneri
Experiment: Antibacterial activity against Shigella flexneri
Type: functional
Details: not given
Work on `Cn1nc(C(F)(F)F)c(N=O)c1-c1cccs1` yielded an MIC of over 500 µg/mL.
`O=Nc1c(C(F)(F)F)n[nH]c1-c1ccco1` showed an MIC of 125 µg/mL (≈ 541 µM).
Work on `Cc1[nH]nc(C(F)(F)F)c1N=O` yielded an MIC of 250 µg/mL (≈ 1400 µM).

Tested on: Pseudomonas aeruginosa
Experiment: Antibacterial activity against Pseudomonas aeruginosa
Type: functional
Details: not given
`Cn1nc(C(F)(F)F)c(N=O)c1-c1cccs1` showed an MIC of over 500 µg/mL.
`O=Nc1c(C(F)(F)F)n[nH]c1-c1ccco1` gave an MIC of over 500 µg/mL.
In the case of `Cc1[nH]nc(C(F)(F)F)c1N=O`, the MIC is reported as 500 µg/mL (≈ 2790 µM).

Tested on: Streptococcus pyogenes
Experiment: Antibacterial activity against Streptococcus pyogenes
Type: functional
Details: not given
`Cn1nc(C(F)(F)F)c(N=O)c1-c1cccs1` showed an MIC of over 500 µg/mL.
`O=Nc1c(C(F)(F)F)n[nH]c1-c1ccco1` showed an MIC of 7.8 µg/mL (≈ 33.7 µM).
Compound `Cc1[nH]nc(C(F)(F)F)c1N=O` has an MIC of 7.8 µg/mL (≈ 43.6 µM).

Tested on: Staphylococcus aureus
Experiment: Antibacterial activity against Staphylococcus aureus
Type: functional
Details: not given
`Cn1nc(C(F)(F)F)c(N=O)c1-c1cccs1` gave an MIC of over 500 µg/mL.
`O=Nc1c(C(F)(F)F)n[nH]c1-c1ccco1` gave an MIC of 31.2 µg/mL (≈ 135 µM).
`Cc1[nH]nc(C(F)(F)F)c1N=O` showed an MIC of 31.2 µg/mL (≈ 174 µM).

Tested on: Staphylococcus aureus
Experiment: Antibacterial activity against methicillin resistant Staphylococcus aureus
Type: functional
Details: not given
`O=Nc1c(C(F)(F)F)n[nH]c1-c1ccco1` gave an MIC of 15.6 µg/mL (≈ 67.5 µM).
Work on `Cc1[nH]nc(C(F)(F)F)c1N=O` yielded an MIC of 62.5 µg/mL (≈ 349 µM).

Tested on: Trichophyton rubrum
Experiment: Antifungal activity against Trichophyton rubrum
Type: functional
Details: not given
For `Cn1nc(C(F)(F)F)c(N=O)c1-c1cccs1`, the MIC was 12.5 µg/mL (≈ 47.9 µM).
With `O=Nc1c(C(F)(F)F)n[nH]c1-c1ccco1` the MIC was 12.5 µg/mL (≈ 54.1 µM).
`Cc1[nH]nc(C(F)(F)F)c1N=O` showed an MIC of 25 µg/mL (≈ 140 µM).

Tested on: Nannizzia gypsea
Experiment: Antifungal activity against Trichophyton gypseum
Type: functional
Details: not given
With `Cn1nc(C(F)(F)F)c(N=O)c1-c1cccs1` the MIC was 50 µg/mL (≈ 191 µM).
In the case of `O=Nc1c(C(F)(F)F)n[nH]c1-c1ccco1`, the MIC is reported as 25 µg/mL (≈ 108 µM).
Work on `Cc1[nH]nc(C(F)(F)F)c1N=O` yielded an MIC of 50 µg/mL (≈ 279 µM).

Tested on: Trichophyton tonsurans
Experiment: Antifungal activity against Trichophyton tonsurans
Type: functional
Details: not given
`Cn1nc(C(F)(F)F)c(N=O)c1-c1cccs1` showed an MIC of 50 µg/mL (≈ 191 µM).
`O=Nc1c(C(F)(F)F)n[nH]c1-c1ccco1` showed an MIC of 50 µg/mL (≈ 216 µM).
In the case of `Cc1[nH]nc(C(F)(F)F)c1N=O`, the MIC is reported as 50 µg/mL (≈ 279 µM).

Tested on: Trichophyton interdigitale
Experiment: Antifungal activity against Trichophyton mentagrophytes var. interdigitale
Type: functional
Details: not given
For `Cn1nc(C(F)(F)F)c(N=O)c1-c1cccs1`, the MIC was 25 µg/mL (≈ 95.7 µM).
With `O=Nc1c(C(F)(F)F)n[nH]c1-c1ccco1` the MIC was 50 µg/mL (≈ 216 µM).
With `Cc1[nH]nc(C(F)(F)F)c1N=O` the MIC was 50 µg/mL (≈ 279 µM).

Tested on: Epidermophyton floccosum
Experiment: Antifungal activity against Epidermophyton floccosum
Type: functional
Details: not given
`Cn1nc(C(F)(F)F)c(N=O)c1-c1cccs1` showed an MIC of 50 µg/mL (≈ 191 µM).
In the case of `O=Nc1c(C(F)(F)F)n[nH]c1-c1ccco1`, the MIC is reported as 50 µg/mL (≈ 216 µM).
With `Cc1[nH]nc(C(F)(F)F)c1N=O` the MIC was 50 µg/mL (≈ 279 µM).

Tested on: Microsporum canis
Experiment: Antifungal activity against Microsporum canis
Type: functional
Details: not given
`Cn1nc(C(F)(F)F)c(N=O)c1-c1cccs1` gave an MIC of 25 µg/mL (≈ 95.7 µM).
With `O=Nc1c(C(F)(F)F)n[nH]c1-c1ccco1` the MIC was 12.5 µg/mL (≈ 54.1 µM).
For `Cc1[nH]nc(C(F)(F)F)c1N=O`, the MIC was 25 µg/mL (≈ 140 µM).

Tested on: Candida albicans
Experiment: Antifungal activity against Candida albicans
Type: functional
Details: not given
In the case of `Cn1nc(C(F)(F)F)c(N=O)c1-c1cccs1`, the MIC is reported as 25 µg/mL (≈ 95.7 µM).
For `O=Nc1c(C(F)(F)F)n[nH]c1-c1ccco1`, the MIC was 25 µg/mL (≈ 108 µM).
With `Cc1[nH]nc(C(F)(F)F)c1N=O` the MIC was 50 µg/mL (≈ 279 µM).

Tested on: not listed separately
Experiment: Drug metabolism assessed as nitric oxide release in presence of rat plasma by Griess reagent based assay
Type: cell-free
Details: not given
In the case of `Cn1nc(C(F)(F)F)c(N=O)c1-c1cccs1`, the Drug metabolism is reported as “Metabolite detected”.

Tested on: not listed separately
Experiment: Drug metabolism assessed as nitric oxide release in absence of rat plasma by Griess reagent based assay
Type: cell-free
Details: not given
With `Cn1nc(C(F)(F)F)c(N=O)c1-c1cccs1` the Drug metabolism was “Metabolite not detected”.

Tested on: not listed separately
Experiment: Antioxidant activity assessed as trolox equivalent of ABTS radical scavenging activity measured after 1 hr by UV-vis spectrophotometric method
Type: functional
Details: not given
How it was run: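 ABTS cation-radical decolorization was read spectrophotometrically as the fall in absorbance after 1 h. Trolox was the reference. TEAC was taken as the ratio of concentration-response slopes, test/Trolox, and IC50 was also derived. Data are mean ± SEM, n = 3.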
`O=Nc1c(C(F)(F)F)n[nH]c1-c1ccco1` gave an Activity of 0.02 equiv.
In the case of `Cc1[nH]nc(C(F)(F)F)c1N=O`, the Activity is reported as “inactive”.

Tested on: HeLa
Experiment: Cytotoxicity against human HeLa cells
Type: functional, cell-based
Details: not given
With `Cc1[nH]nc(C(F)(F)F)c1N=O` the Activity was “Dose-dependent effect”.

Same assay, conditions: Homo sapiens, HeLa; read-out: IC50
`Cc1[nH]nc(C(F)(F)F)c1N=O` gave an IC50 of 61.6 µM.

Tested on: NHDF
Experiment: Cytotoxicity against HDF cells
Type: cell-based, Homo sapiens
Details: nhdf
For `Cc1[nH]nc(C(F)(F)F)c1N=O`, the IC50 was “Not Active”.

Tested on: not listed separately
Experiment: Selectivity index, ratio of IC50 for HDF cells to IC50 for human HeLa cells
Type: toxicity
Details: HDF cells versus HeLa cells, read-out: Ratio IC50
`Cc1[nH]nc(C(F)(F)F)c1N=O` gave a selectivity ratio of over 1.62.

Tested on: Rattus norvegicus
Experiment: Analgesic activity in rat assessed as prolongation of latency period at 15 mg/kg, ip measured after 1 hr by hot-plate test relative to control
Type: functional
Details: not given
How it was run: (§1)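 Hot-plate test in rats. Compounds were given by intraperitoneal injection. Latency was read at 1 h and, for some compounds, also at 2 h after dosing. Results are expressed as % prolongation of the latent period versus vehicle-treated control. Significance was given as p-values.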
With `Cn1nc(C(F)(F)F)c(N=O)c1-c1cccs1` the Activity was 29.8%.

Tested on: Rattus norvegicus
Experiment: Analgesic activity in rat assessed as prolongation of latency period at 15 mg/kg, ip measured after 2 hrs by hot-plate test relative to control
Type: functional
Details: not given
How it was run: as §1
`Cn1nc(C(F)(F)F)c(N=O)c1-c1cccs1` gave an Activity of 43.8%.

Tested on: Rattus norvegicus
Experiment: Antiinflammatory activity in rat model of carrageenan-induced paw edema assessed as inhibition of hind paw swelling at 15 mg/kg, ip measured after 5 hrs
Type: functional, organism-based
Details: not given
In the case of `Cn1nc(C(F)(F)F)c(N=O)c1-c1cccs1`, the Activity is reported as “Active”.
With `O=Nc1c(C(F)(F)F)n[nH]c1-c1ccco1` the Activity was “Active”.
In the case of `Cc1[nH]nc(C(F)(F)F)c1N=O`, the Activity is reported as “Active”.

Tested on: not listed separately
Experiment: Acute toxicity in mouse at 150 mg/kg, ip administered as single dose
Type: organism-based
Details: in vivo
How it was run: (§2)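 Mice, single intraperitoneal dose, following OECD Guideline for testing of chemicals; three mice per dose level; doses tested 10–300 mg/kg. Read-out is the number of survivors out of 3, used to estimate the expected LD50 range.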
In the case of `Cc1[nH]nc(C(F)(F)F)c1N=O`, the Activity is reported as “Toxic”.

Tested on: not listed separately
Experiment: Acute toxicity in mouse at 300 mg/kg, ip administered as single dose
Type: organism-based
Details: in vivo
How it was run: as §2
In the case of `O=Nc1c(C(F)(F)F)n[nH]c1-c1ccco1`, the Activity is reported as “Toxic”.
